We go through 13 molecules from PubChem BioAssay.

The nature of test [1]: inhibitors of TNFa-induced NFkB p65 translocation, primary screen, imaging, HUVEC, MLSMR starter and 10KST1 sets (AID 438;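 active = inhibition above 20% together with a positive visual image hit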;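 note: compound added about 3h40 before a 20 min TNFalpha stimulation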;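 for inhibition: signal is the nuclear over cytoplasmic p65 intensity ratio per well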). To be noted: HUVEC TNFa-induced p65 nuclear translocation; cell count: measured here: nuclei count (cytotoxicity indicator), at 2.08 µM; inhibition: at 2 µM, stronger effect = higher value, 0% TNFa-plus-vehicle, 100% no-TNFa wells.
Test [2] in a line: endothelial E-selectin expression blockers – imaging, HUVEC, immunofluorescence, MLSMR starter and 10KST1 sets, primary screen (AID 487;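 active = visually confirmed hit in the image check and inhibition above 20%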;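 for inhibition: signal is fraction of cell area covered by stained E-selectin grains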;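 for nuclei count: 100% = median nuclei count of all wells on the same plate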). To be noted: HUVEC TNFalpha-induced E-selectin immunofluorescence imaging, at 2 µM; inhibition: stronger effect = higher value; nuclei count: measured here: cell number, toxicity.
A short description of test [3]: Primary imaging screen for DUSP6 inhibitors that restore phospho-Erk in transfected HeLa cells, chemical complementation (AID 609;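 active = compounds giving at least 50% inhibition in the cell-based MKP-3 phosphatase rescue imaging test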;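 for inhibition: phospho-Erk level distribution per well compared with pooled transfected vehicle control wells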). To be noted: HeLa MKP-3 transfected, phospho-Erk imaging KS statistic, at 10 µM, cells stimulated with TPA for 15 min.
Test [4] has as its target Dual specificity protein phosphatase 6 (Homo sapiens) (UniProt Q16828). The test is described as above. Particulars: HeLa MKP-3 transfected, phospho-Erk imaging KS statistic; at 10 µM; stronger effect = higher value; cells stimulated with TPA for 15 min.
For test [5], the target named is Voltage-gated potassium channel subunit beta-2 (Rattus norvegicus) (UniProt P62483). Description: inhibitors of rat Kvbeta2 reductase activity – biochemical, NADPH fluorescence, primary screen (AID 622;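 active = fluorescence slope higher than the sample average by over 3 SD, cut at about -0.22 in these data, passing the limit was not always enough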;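 note: slope of raw intensity against log time taken from 70 to 1610 s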). Particulars: recombinant KvBeta, 4-cyanobenzaldehyde reduction, at 10 µM, stronger effect = higher value.
Sequence of Voltage-gated potassium channel subunit beta-2 (Rattus norvegicus) (P62483 whole entry, looked up): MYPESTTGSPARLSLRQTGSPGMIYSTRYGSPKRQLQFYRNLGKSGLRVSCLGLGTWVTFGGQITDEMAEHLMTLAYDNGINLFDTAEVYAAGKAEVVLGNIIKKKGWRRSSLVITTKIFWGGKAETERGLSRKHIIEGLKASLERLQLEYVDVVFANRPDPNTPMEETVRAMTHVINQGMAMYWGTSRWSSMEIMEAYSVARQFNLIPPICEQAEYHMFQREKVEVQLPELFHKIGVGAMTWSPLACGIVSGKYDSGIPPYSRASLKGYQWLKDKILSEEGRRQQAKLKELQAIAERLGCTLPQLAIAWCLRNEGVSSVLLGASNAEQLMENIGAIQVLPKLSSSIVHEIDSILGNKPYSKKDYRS
The target is the same in test [6]. Description: enhancers of rat Kvbeta2 NADPH turnover – biochemical, NADPH fluorescence, primary screen (AID 623).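 Note: fluorescence intensity change per second fitted from 20 to 320 s.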 To be noted: Recombinant KvBeta, NADPH fluorescence decrease slope, 10 min; at 10 µM; stronger effect = lower value.
Test [7] addresses Muscarinic acetylcholine receptor M4 (Homo sapiens) (UniProt P08173). Description: M4-linked GIRK flux change, two-sided – cell-based, HEK293 M4/GIRK, thallium flux, BTC-AM, M4 allosteric agonist project, primary screen (AID 625;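 active = fluorescence slope after compound addition differing from the mean of all tested samples at 99.7% confidence, mostly higher but some lower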;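 note: thallium influx through GIRK channels coupled to M4 in HEK293 cells with BTC-AM dye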). To be noted: at 10 µM, actives lie on both sides. The procedure, abridged: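 Assay system: HEK293 cells with M4 receptor and GIRK channels / Controls: carbachol and DMSO controls / Schedule: 1 h dye loading, 2 min kinetic read / Technique: kinetic fluorescence with BTC-AM dye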

The nature of test [8]: inhibitors of larval lipid processing in zebrafish, primary screen, whole organism, PED6 fluorescence, gall bladder and intestine (AID 686;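 active = a full or partial loss of lipid-probe fluorescence in the fish gall bladder, intestine or both, judged by eye; inactive = no fluorescence loss, or compound toxic to the fish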;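 note: larvae 5 to 7 days old with five fish per well; signal comes from phospholipase A2 cleavage of quenched PED6 carried via bile; overnight exposure to compound and PED6 before scoring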). To be noted: Zebrafish larvae PED6 lipid processing, fluorescence scoring; screened at 20 µM (by protocol). Put shortly:
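Doses: 20 µM single dose. Test system: live zebrafish larvae aged 5-7 days, whole organism. Quantity: five larvae per well. Measured by: By-eye fluorescence microscopy. Reagent: ingested quenched lipid PED6 at 100 nM. Read-out: visual per-well fluorescence inhibition score. Times: overnight exposure of larvae to compound plus PED6.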

A short description of test [9]: loss of swimming-algae plug formation – whole organism, Chlamydomonas reinhardtii, WT vs cilia-less mutant, absorbance, 96-well, primary screen (AID 463189;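 active = inhibition at or above 50% relative to wild type and mutant plate controls; inactive = inhibition below 50%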;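 note: 0% = wild type cc124 cells in DMSO and 100% = ciliumless bld1 mutant cells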). Particulars: Chlamydomonas reinhardtii gravitaxis, OD600 absorbance, 2 days; at 10 µM; stronger effect = higher value.
[10] abbreviates: measured here: cell density z-score.
Where [11] appears, read: measured here: nuclear c-Myc green intensity z-score.
[12] abbreviates: measured here: nuclear pErk red intensity z-score, stronger effect = higher value.

The inhibition is the drop in the measured response relative to a control, in per cent.

Active and inactive are the calls of the source.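 Rule for the calls, unless noted: active = NADPH fluorescence slope more negative than the mean of all samples by about 3 SD, 99.7% confidence; inactive = the rest.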

Sequence of Dual specificity protein phosphatase 6 (Homo sapiens) (Q16828 whole entry, looked up): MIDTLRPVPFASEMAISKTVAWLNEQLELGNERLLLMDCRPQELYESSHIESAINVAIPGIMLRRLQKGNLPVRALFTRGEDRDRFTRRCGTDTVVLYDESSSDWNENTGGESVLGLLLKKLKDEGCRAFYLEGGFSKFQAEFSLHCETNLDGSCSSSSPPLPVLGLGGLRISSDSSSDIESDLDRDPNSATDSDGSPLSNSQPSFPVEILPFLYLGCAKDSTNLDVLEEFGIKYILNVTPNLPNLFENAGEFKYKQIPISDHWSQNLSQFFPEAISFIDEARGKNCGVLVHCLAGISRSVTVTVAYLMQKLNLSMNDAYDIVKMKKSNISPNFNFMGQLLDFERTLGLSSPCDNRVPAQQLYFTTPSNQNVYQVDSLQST
Sequence of Muscarinic acetylcholine receptor M4 (Homo sapiens) (P08173 whole entry, looked up): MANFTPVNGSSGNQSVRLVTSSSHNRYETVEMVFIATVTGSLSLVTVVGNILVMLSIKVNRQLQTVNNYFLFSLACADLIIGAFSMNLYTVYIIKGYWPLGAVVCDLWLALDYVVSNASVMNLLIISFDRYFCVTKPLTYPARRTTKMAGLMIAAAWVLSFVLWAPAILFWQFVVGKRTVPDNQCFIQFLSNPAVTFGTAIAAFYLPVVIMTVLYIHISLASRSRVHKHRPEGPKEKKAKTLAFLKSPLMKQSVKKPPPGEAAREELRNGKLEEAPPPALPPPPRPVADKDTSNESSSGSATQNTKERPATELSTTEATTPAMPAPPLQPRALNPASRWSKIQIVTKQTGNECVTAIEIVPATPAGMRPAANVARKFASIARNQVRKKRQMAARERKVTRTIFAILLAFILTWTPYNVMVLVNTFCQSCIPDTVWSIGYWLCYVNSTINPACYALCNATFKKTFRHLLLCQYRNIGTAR

Regarding `CCCCCNc1nc(N2CCCC2)c2c(c1C#N)CCN(C)C2`, the cell count in test [1] worked out at 596. In addition, the inhibition is 8.1% (inactive) in test [1], -52.3% (inactive) in [2], -9.53% (inactive) in test [4] and 165% (active) in [9]. The molecule also registered a nuclei count in test [2] of 146%. The z-score in [3] (setting [10]) was -0.626; in test [3] (setting [11]), 0.142; in [3] (setting [12]), -0.491. Further, the fluorescence slope was -0.446 (inactive) in test [5] and 0.0037 (inactive) in test [7]. Moreover, in test [6], the NADPH fluorescence slope is -8.3e-05 (inactive). Further, the outcome in test [8] was inactive.
For the molecule `CCOC(=O)C(C)c1nc2ccccc2[nH]c1=O` (centres undefined), in test [1], the cell count amounted to 579. The inhibition was -6.6% (inactive) in test [1], -30.5% (inactive) in test [2], 1.9e-07% (inactive) in [4] and 12.9% (inactive) in test [9]. The molecule further registered a nuclei count in [2] of 164%. Also, the figures for the z-score in test [3] (setting [10]), in [3] (setting [11]) and in test [3] (setting [12]) were -0.098, 0.564 and 0.462, respectively. In addition, the values for the fluorescence slope in [5] and in [7] were -0.397 (inactive) and 0.00575 (inactive), respectively. Further, the NADPH fluorescence slope in test [6] was -6.3e-05 (inactive). Also, the result in [8] was inactive.
Take `CNc1oc(-c2ccccc2Cl)nc1C#N`: the cell count in test [1] was determined as 368. Also, the inhibition was 4.3% (inactive) in [1], 23.8% (inactive) in test [2], 3.56% (inactive) in test [4] and 19.9% (inactive) in [9]. The nuclei count in test [2] came out at 79.3%. Also, the z-score in [3] (setting [10]) is 0.949; in test [3] (setting [11]), -0.665; in [3] (setting [12]) it was 0.059. Also, the fluorescence slope in test [5] is -0.594 (inactive); in [7] it was 0.00508 (inactive). For the same molecule, in test [6], the NADPH fluorescence slope was -4.5e-05 (inactive). For the same molecule, the outcome in [8] is “active; weak signal in gallbladder and intestine”.
As to `CCCCCNC(=O)C(C#N)c1nc2ccccc2nc1N1CC(C)OC(C)C1` (centres undefined), in [1], the cell count was determined as 366. Also, the inhibition in [1] was -5.7% (inactive); in test [2], -192% (inactive); in test [4] it was 19.4% (inactive); in test [9], -1.81% (inactive). For the same molecule, the nuclei count in test [2] came out at 130%. Besides, the z-score in test [3] (setting [10]) is 1.56; in [3] (setting [11]) it was -0.566; in test [3] (setting [12]) it was -0.352. Further, the fluorescence slope is -0.482 (inactive) in [5] and 0.00502 (inactive) in test [7]. In addition, the NADPH fluorescence slope in test [6] is -8.1e-05 (inactive). Besides, the molecule was classed as inactive in [8].
Consider `Cc1ccc(C(=O)NCCCNCCCNC(=O)c2ccc(C)nc2)cn1`, for which the cell count in test [1] was 393. For the same molecule, the inhibition was -2.8% (inactive) in test [1], -153% (inactive) in test [2], 3.56% (inactive) in [4] and 0.875% (inactive) in test [9]. For the same molecule, the nuclei count in test [2] stood at 151%. Also, the results for the z-score in test [3] (setting [10]), in test [3] (setting [11]) and in [3] (setting [12]) were 0.349, -0.364 and -0.725, respectively. Moreover, the results for the fluorescence slope in test [5] and in test [7] were -0.471 (inactive) and 0.00476 (inactive), respectively. The NADPH fluorescence slope in test [6] is -8.7e-05 (inactive). Further, in test [8], the molecule was called inactive.
Regarding `COC(=O)CSc1nc(N)nc(C)c1Br`, the cell count in test [1] amounted to 688. Besides, the inhibition is -10% (inactive) in test [1], 23.8% (inactive) in test [2], -3.95% (inactive) in test [4] and -4.73% (inactive) in [9]. In test [2], this molecule had a nuclei count of 150%. The z-score in test [3] (setting [10]) was 0.424; in test [3] (setting [11]), 0.473; in test [3] (setting [12]) it was 0.0816. Besides, the fluorescence slope in test [5] is -0.429 (inactive); in test [7], 0.00418 (inactive). Besides, in [6], the NADPH fluorescence slope was -3.4e-05 (inactive). In addition, the molecule was called inactive in [8].
On to `CCSc1nnc(NC(=O)NCC(F)(F)F)s1`, for which the cell count in test [1] came to 580. The inhibition in test [1] was -4.9% (inactive); in test [2], 31.5% (inactive); in test [4] it was 9.07% (inactive); in test [9], -11.4% (inactive). Also, the nuclei count in [2] was determined as 96.4%. The z-score in test [3] (setting [10]) was 1.02; in test [3] (setting [11]), -0.999; in [3] (setting [12]) it was -0.913. For the same molecule, the fluorescence slope is -0.469 (inactive) in test [5] and 0.00649 (inactive) in test [7]. The NADPH fluorescence slope in [6] is -3.9e-05 (inactive). For the same molecule, the molecule was called inactive in [8].
`CCOC(=O)CSc1nc(N)c(C(=O)Nc2ccc(N(C)C)cc2)s1`: in test [1], the cell count was 703. The inhibition in test [1] was -7% (inactive); in test [2], -123% (inactive); in test [4], 1.98% (inactive); in [9], -7.12% (inactive). In [2], this molecule yielded a nuclei count of 188%. Further, the z-score was -1.17 in [3] (setting [10]), 1.84 in test [3] (setting [11]) and -1.52 in test [3] (setting [12]). In addition, the fluorescence slope in test [5] was -0.46 (inactive); in test [7], 0.00383 (inactive). Further, in [6], the NADPH fluorescence slope was -6.8e-05 (inactive). The outcome in [8] is “active; weak signal in gallbladder and intestine”.
Take `CCSc1nc2sc3c(c2c(=O)n1C1CCCCC1)CCN(C)C3`: the cell count in test [1] is 364. Also, the inhibition in [1] was -10% (inactive); in test [2], -37.3% (inactive); in test [4] it was -8.59% (inactive); in [9], -2.62% (inactive). Moreover, the nuclei count in test [2] is 101%. The z-score was -0.995 in test [3] (setting [10]), 0.578 in [3] (setting [11]) and 0.504 in [3] (setting [12]). Besides, the results for the fluorescence slope in [5] and in [7] were -0.419 (inactive) and 0.00313 (inactive), respectively. In addition, in [6], the NADPH fluorescence slope was -6.1e-05 (inactive). In [8], the molecule was classed as inactive.
Take `Cc1ccc(N(CC(O)CN(C)C)S(=O)(=O)c2ccccc2)cc1` (centres undefined): the cell count in test [1] was determined as 587. The inhibition was -9.4% (inactive) in test [1], 6.4% (inactive) in [2], -4.59% (inactive) in test [4] and 11.5% (inactive) in test [9]. Also, in test [2], the nuclei count stood at 192%. Moreover, the z-score is 1.28 in test [3] (setting [10]), -0.151 in [3] (setting [11]) and 0.0736 in test [3] (setting [12]). In addition, the results for the fluorescence slope in test [5] and in [7] were -0.384 (inactive) and 0.00579 (inactive), respectively. In addition, the NADPH fluorescence slope in test [6] was -7.3e-05 (inactive). In addition, the call in test [8] was inactive.
`O=C1OC(N2CCN(C/C=C/c3ccccc3)CC2)c2ccccc21` (centres undefined): the cell count in test [1] stood at 390. The inhibition in test [1] is -1.2% (inactive); in [2], -65.2% (inactive); in test [4] it was 14% (inactive); in test [9], 28.9% (inactive). Besides, in [2], the nuclei count is 168%. The z-score in test [3] (setting [10]) is 0.231; in test [3] (setting [11]) it was -0.597; in test [3] (setting [12]), 0.38. Further, the values for the fluorescence slope in test [5] and in test [7] were -0.458 (inactive) and 0.00426 (inactive), respectively. For the same molecule, the NADPH fluorescence slope in test [6] was -0.000109 (inactive). Also, in [8], the molecule was classed as inactive.
With `O=C1NC(=O)C(c2cn(-c3ccccc3)nc2-c2ccc(F)cc2)N1` (centres undefined), in test [1], the cell count came out at 664. Besides, the inhibition in test [1] is 1.3% (inactive); in test [2], -12.6% (inactive); in test [4], 3.49% (inactive); in test [9], 2.79% (inactive). Besides, the nuclei count in [2] is 115%. Further, the z-score in test [3] (setting [10]) is 0.135; in [3] (setting [11]) it was -0.561; in test [3] (setting [12]) it was -0.862. Besides, the fluorescence slope in test [5] was -0.46 (inactive); in test [7], 0.005 (inactive). The NADPH fluorescence slope in test [6] is -5.3e-05 (inactive). Also, the molecule was called inactive in test [8].
On to `Cc1cc2c(c(=O)n1Cc1ccccn1)C(c1ccc3c(c1)OCO3)C(C#N)=C(N)O2` (centres undefined), for which the cell count in test [1] is 692. Moreover, the inhibition is -7.3% (inactive) in test [1], -44.9% (inactive) in test [2], -2.91% (inactive) in [4] and 11.3% (inactive) in test [9]. The nuclei count in [2] was 183%. For the same molecule, the z-score in test [3] (setting [10]) was 0.057; in test [3] (setting [11]), 2.34; in test [3] (setting [12]) it was 0.285. For the same molecule, the values for the fluorescence slope in test [5] and in test [7] were -0.451 (inactive) and 0.00525 (inactive), respectively. The NADPH fluorescence slope in test [6] was -5.4e-05 (inactive). Moreover, the molecule was classed as inactive in [8].
